According to ChEMBL document CHEMBL4266020, “Design, Synthesis, and Antifibrosis Activity in Liver of Nonsecosteroidal Vitamin D Receptor Agonists with Phenyl-pyrrolyl Pentane Skeleton” (J Med Chem, 2018):
Active and inactive are the calls of the source. The rule behind the calls is not given here.

How the values were obtained:
Mus musculus [1] = experiment: Hepatoprotective activity against CCL4-induced liver damage in C57BL/6J mouse assessed as reduction in serum TBA levels at 20 ug/kg, po administered 5 times a week via gavage measured at 72 hrs post final CCl4 injection; format: functional, organism-based
How it was run: (§1)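 Same CCl4 mouse model (n=5; 0.5 mL/kg IP, 3×/week for 4 weeks; 20 µg/kg gavage 5×/week from day 20; sacrifice 72 h after last CCl4). Serum obtained by centrifugation at 3000 rpm for 15 min at 4°C. ALT, AST, TBA and calcium measured with commercial kits. Mean ± SD.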

[2] = molecular target: T1, Vitamin D3 receptor (Homo sapiens) (UniProt P11473); experiment: Binding affinity to VDR ligand binding domain (unknown origin) at 100 nM by fluorescence polarization assay relative to 1,25(OH)2D3
T1 sequence (whole entry): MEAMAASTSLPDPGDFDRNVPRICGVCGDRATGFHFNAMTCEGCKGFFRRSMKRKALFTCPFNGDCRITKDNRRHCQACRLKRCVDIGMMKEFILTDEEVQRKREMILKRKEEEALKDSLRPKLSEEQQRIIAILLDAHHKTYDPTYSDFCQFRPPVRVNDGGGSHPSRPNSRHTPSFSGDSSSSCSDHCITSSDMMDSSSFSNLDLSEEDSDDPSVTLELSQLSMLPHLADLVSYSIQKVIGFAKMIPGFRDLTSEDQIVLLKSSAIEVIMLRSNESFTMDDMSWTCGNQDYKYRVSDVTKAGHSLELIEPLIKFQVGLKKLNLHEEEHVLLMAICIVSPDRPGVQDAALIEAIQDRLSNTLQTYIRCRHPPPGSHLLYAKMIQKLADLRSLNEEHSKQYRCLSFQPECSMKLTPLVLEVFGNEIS

Mus musculus [3] = experiment: Hepatoprotective activity against CCL4-induced liver damage in C57BL/6J mouse assessed as reduction in serum ALT levels at 20 ug/kg, po administered 5 times a week via gavage measured at 72 hrs post final CCl4 injection; format: functional, organism-based; how it was run: as §1
Mus musculus [4] = experiment: Hepatoprotective activity against CCL4-induced liver damage in C57BL/6J mouse assessed as reduction in serum AST levels at 20 ug/kg, po administered 5 times a week via gavage measured at 72 hrs post final CCl4 injection; format: functional, organism-based; how it was run: as §1
[5] = molecular target: T1, Vitamin D3 receptor (Homo sapiens); experiment: Agonist activity at VDR in human LX2 cells assessed as inhibition of TGFbeta1-induced collagen-1 synthesis at 100 nM after 24 hrs by ELISA relative to 1,25(OH)2D3
Mus musculus [6] = experiment: Antifibrotic activity in C57BL/6J mouse model of CCl4-induced liver fibrosis assessed as reduction in hydroxyproline levels in liver at 20 ug/kg, po administered 5 times a week via gavage measured at 72 hrs post final CCl4 injection; format: functional, organism-based
How it was run: (§2)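 Same CCl4 mouse model (n=5; 0.5 mL/kg IP in corn oil, 3×/week for 4 weeks; 20 µg/kg oral gavage 5×/week from day 20; sacrifice 72 h after last CCl4). Livers fixed in 4% paraformaldehyde for 24 h, paraffin-embedded, and cut into 5 µm sections. Sections stained with H&E (×100) or Masson's trichrome (×200). Hydroxyproline measured by kit.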

[7] = Half life in Sprague-Dawley rat at 20 mg/kg, po by HPLC analysis; format: ADME, organism-based; settings: in vivo
[8] = Oral bioavailability in Sprague-Dawley rat at 20 mg/kg by HPLC analysis; format: ADME, organism-based; settings: in vivo
Mus musculus [9] = experiment: Antifibrotic activity in C57BL/6J mouse model of CCl4-induced liver fibrosis assessed as decrease in alpha-SMA expression in liver at 20 ug/kg, po administered 5 times a week via gavage measured at 72 hrs post final CCl4 injection by IHC-staining based assay; format: functional, organism-based
[10] = molecular target: T1, Vitamin D3 receptor (Homo sapiens); experiment: Transactivation of VDR in human LX2 cells assessed as inhibition of TGFbeta1-induced collagen 1 protein levels at 100 nM after 24 hrs by Western blot analysis; format: cell-based
How it was run: (§3)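 LX-2 cells cultured 24 h with 100 nM compound in TGFβ1-treated cells. Proteins separated on 10% SDS-PAGE, transferred to PVDF, and α-SMA or collagen I bands detected by infrared scanning.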

[11] = molecular target: T1, Vitamin D3 receptor (Homo sapiens); experiment: Agonist activity at VDR in human LX2 cells assessed as upregulation of TGFbeta1-induced CYP24A1 mRNA expression after 24 hrs by Q-PCR method; format: cell-based
Mus musculus [12] = experiment: Induction of serum calcium levels in CCL4-induced C57BL/6J mouse liver damage model at 20 ug/kg, po administered 5 times a week via gavage measured at 72 hrs post final CCl4 injection; format: organism-based; settings: in vivo, 0.02 mg/kg; how it was run: as §1
Homo sapiens [13] = species on record: Homo sapiens; experiment: Inhibition of TGFbeta1-mediated collagen-1 activation in human LX2 cells at 100 nM after 24 hrs in presence of VDR siRNA by Western blot analysis; format: functional, cell-based
How it was run: (§4)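 LX-2 cells transfected with VDR-directed or scrambled siRNA (50 nM, Lipofectamine 2000), cultured 24 h, then treated 24 h with 100 nM compound, TGFβ1 (1 ng/mL), or both. VDR, α-SMA and collagen I measured by western blot (10% SDS-PAGE, PVDF).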

Mus musculus [14] = experiment: Antifibrotic activity in C57BL/6J mouse model of CCl4-induced liver fibrosis assessed as reduction in COL1A1 mRNA expression in liver at 20 ug/kg, po administered 5 times a week via gavage measured at 72 hrs post final CCl4 injection by Q-PCR analysis; format: functional, organism-based
Mus musculus [15] = experiment: Antifibrotic activity in C57BL/6J mouse model of CCl4-induced liver fibrosis assessed as increase in CYP24A1 expression in liver at 20 ug/kg, po administered 5 times a week via gavage measured at 72 hrs post final CCl4 injection by Q-PCR analysis; format: functional, organism-based
[16] = molecular target: T1, Vitamin D3 receptor (Homo sapiens); experiment: Transactivation of VDR (unknown origin) expressed in HEK293 cells co-transfected with human RXRalpha after 24 hrs by dual luciferase reporter gene assay; format: cell-based
How it was run: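 HEK293 cells at 85-90% confluence transfected per well with 140 ng TK-SPP×3-Luc reporter, 20 ng pCMX-Renilla, 30 ng pENTER-CMV-hRXRα and 100 ng pCMX-VDR. Compounds added 8 h after transfection. Dual-luciferase assay run 24 h later, firefly normalized to Renilla, three experiments.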

Homo sapiens [17] = species on record: Homo sapiens; experiment: Inhibition of TGFbeta1-mediated alphaSMA expression in human LX2 cells at 100 nM after 24 hrs in presence of VDR siRNA by Western blot analysis; format: functional, cell-based; how it was run: as §4
[18] = molecular target: T1, Vitamin D3 receptor (Homo sapiens); experiment: Transactivation of VDR in human LX2 cells assessed as inhibition of TGFbeta1-induced alpha-SMA protein levels at 100 nM after 24 hrs by Western blot analysis; format: cell-based; how it was run: as §3
[19] = molecular target: T1, Vitamin D3 receptor (Homo sapiens); experiment: Transactivation of VDR in human LX2 cells assessed as inhibition of TGFbeta1-induced ACTA2 mRNA expression at 100 nM after 24 hrs by Q-PCR analysis; format: cell-based
How it was run: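 LX-2 cells cultured with 100 nM compound for 24 h. ACTA2 mRNA measured by SYBR Green Q-PCR, normalized to U36B4 (human internal control).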

Mus musculus [20] = experiment: Effect on Trpv6 mRNA expression in CCL4-induced C57BL/6J mouse liver damage model at 20 ug/kg, po via gavage measured on day 3 and 7 by Q-PCR analysis; format: ADME, organism-based; settings: in vivo, 0.02 mg/kg
Mus musculus [21] = experiment: Antifibrotic activity in C57BL/6J mouse model of CCl4-induced liver fibrosis assessed as decrease in alpha-SMA expression in liver at 20 ug/kg, po administered 5 times a week via gavage measured at 72 hrs post final CCl4 injection by Q-PCR analysis; format: functional, organism-based
Mus musculus [22] = experiment: Antifibrotic activity in C57BL6/J mouse model of CCl4-induced liver fibrosis assessed as reduction in collagen accumulation in liver at 20 ug/kg, po administered 5 times a week via gavage measured at 72 hrs post final CCl4 injection by Masson's trichrome-staining based assay; format: functional, organism-based; settings: C57BL/6J; how it was run: as §2
Mus musculus [23] = experiment: Antifibrotic activity in C57BL/6J mouse model of CCl4-induced liver fibrosis assessed as reduction in collagen accumulation in liver at 20 ug/kg, po administered 5 times a week via gavage measured at 72 hrs post final CCl4 injection by hematoxylin-eosin staining based assay; format: functional, organism-based; how it was run: as §2

## C=C1/C(=C\C=C2/CCC[C@]3(C)[C@@H]([C@H](C)/C=C/[C@@H](O)C4CC4)CC[C@@H]23)C[C@@H](O)C[C@@H]1O
Mus musculus [1]
  Activity: Active
[2]
  Activity: 93%
Mus musculus [3]
  Activity: Active
Mus musculus [4]
  Activity: Active
[5]
  collagen-1 synthesis inhibition relative to 1,25(OH)2D3 (%): 95%
Mus musculus [6]
  Activity: Active

## C=C1/C(=C\C=C2/CCC[C@]3(C)[C@@H]([C@H](C)CCCC(C)(C)O)CC[C@@H]23)C[C@@H](O)C[C@@H]1O [CALCITRIOL]
Mus musculus [1]
  Activity: Active
Mus musculus [3]
  Activity: Active
Mus musculus [4]
  Activity: Active
[7]
  half-life: 7.55 h
[8]
  bioavailability: 30.8%
Mus musculus [6]
  Activity: Active

## CCn1cc(C(CC)(CC)c2ccc(OCC(O)CO)c(C)c2)cc1C(=O)NCC(C)(C)O (stereo unspecified)
Mus musculus [9]
  Activity: Active
[10]
  inhibition: Active
[11]
  Activity: Active
Mus musculus [12]
  Activity: Non-Toxic
Mus musculus [1]
  Activity: Active
Homo sapiens [13]
  inhibition: inactive
Mus musculus [14]
  Activity: Active
Mus musculus [15]
  Activity: Active
[2]
  Activity: 62%
[16]
  Activity: Dose-dependent effect
Homo sapiens [17]
  inhibition: inactive
[18]
  inhibition: Active
Mus musculus [3]
  Activity: Active
[19]
  inhibition: Active
Mus musculus [4]
  Activity: Active
[7]
  half-life: 6.57 h
Mus musculus [20]
  Activity: Non-Toxic
Mus musculus [21]
  Activity: Active
[8]
  bioavailability: 29.3%
Mus musculus [6]
  Activity: Active
Mus musculus [22]
  Activity: Active
Mus musculus [23]
  Activity: Active

## CCCCCNC(=O)c1cc(C(CC)(CC)c2ccc(OCC(O)CO)c(C)c2)cn1CC (stereo unspecified)
[2]
  Activity: 16%
[5]
  collagen-1 synthesis inhibition relative to 1,25(OH)2D3 (%): 51%

## CCn1cc(C(CC)(CC)c2ccc(OC(=O)CCC(=O)O)c(C)c2)cc1C(=O)NCC(C)(C)O
[2]
  Activity: 30%
[5]
  collagen-1 synthesis inhibition relative to 1,25(OH)2D3 (%): 80%

## CCn1c(C(=O)NCC(C)(C)O)ccc1C(CC)(CC)c1ccc(OCC(O)CO)c(C)c1 (stereo unspecified)
[2]
  Activity: 43%
[16]
  Activity: Dose-dependent effect
[19]
  inhibition: inactive
[5]
  collagen-1 synthesis inhibition relative to 1,25(OH)2D3 (%): 150%

## CCn1cc(C(CC)(CC)c2ccc(OCCCCC(=O)O)c(C)c2)cc1C(=O)NCC(C)(C)O
[2]
  Activity: 30%
[5]
  collagen-1 synthesis inhibition relative to 1,25(OH)2D3 (%): 90%

## CCn1cc(C(CC)(CC)c2ccc(OC(=O)CCN)c(C)c2)cc1C(=O)NCC(C)(C)O
[2]
  Activity: 22%
[5]
  collagen-1 synthesis inhibition relative to 1,25(OH)2D3 (%): 66%

## CCCCCNC(=O)c1ccc(C(CC)(CC)c2ccc(OCC(O)CO)c(C)c2)n1CC (stereo unspecified)
[2]
  Activity: 21%
[5]
  collagen-1 synthesis inhibition relative to 1,25(OH)2D3 (%): 70%

## CCn1cc(C(CC)(CC)c2ccc(OCC(O)CO)c(C)c2)cc1C(=O)NCC(C)(C)C (stereo unspecified)
[2]
  Activity: 31%
[5]
  collagen-1 synthesis inhibition relative to 1,25(OH)2D3 (%): 119%

## CCn1cc(C(CC)(CC)c2ccc(OC(=O)[C@H](C)N)c(C)c2)cc1C(=O)NCC(C)(C)O
[2]
  Activity: 20%
[5]
  collagen-1 synthesis inhibition relative to 1,25(OH)2D3 (%): 73%

## CCn1cc(C(CC)(CC)c2ccc(OCC(O)CO)c(C)c2)cc1C(=O)NCC(F)(F)F (stereo unspecified)
[10]
  inhibition: Active
[2]
  Activity: 39%
[16]
  Activity: Dose-dependent effect
[18]
  inhibition: Active
[5]
  collagen-1 synthesis inhibition relative to 1,25(OH)2D3 (%): 133%

## CCn1c(C(=O)NCC(C)(C)C)ccc1C(CC)(CC)c1ccc(OCC(O)CO)c(C)c1 (stereo unspecified)
[2]
  Activity: 45%
[16]
  Activity: Dose-dependent effect
[19]
  inhibition: inactive

## CCn1cc(C(CC)(CC)c2ccc(OCCCC(=O)O)c(C)c2)cc1C(=O)NCC(C)(C)O
[2]
  Activity: 32%
[5]
  collagen-1 synthesis inhibition relative to 1,25(OH)2D3 (%): 112%

## CCn1c(C(=O)NCC(F)(F)F)ccc1C(CC)(CC)c1ccc(OCC(O)CO)c(C)c1 (stereo unspecified)
[2]
  Activity: 37%
[5]
  collagen-1 synthesis inhibition relative to 1,25(OH)2D3 (%): 135%

## CCn1c(C(=O)NCC2CC2)ccc1C(CC)(CC)c1ccc(OCC(O)CO)c(C)c1 (stereo unspecified)
[2]
  Activity: 27%
[5]
  collagen-1 synthesis inhibition relative to 1,25(OH)2D3 (%): 71%
